Results as given in ChEMBL document CHEMBL1770099, “Aromatic ring functionalization of benzolactam derivatives: new potent dopamine D3 receptor ligands” (Bioorg Med Chem Lett, 2011).

Legend:
D(1A) dopamine receptor = D(1A) dopamine receptor (Sus scrofa, UniProt P50130); assay: Displacement of [3H]SCH-23390 from dopamine D1 receptor in pig striatal membranes; format: cell membranes, Striatum, Membrane
Outline: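 Competition binding with D1-selective radioligand [3H]SCH23390 on porcine striatal membranes; Ki values are means of two to four individual competition experiments, each run in triplicate.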

D(2) dopamine receptor [1] = target: T1, D(2) dopamine receptor (Homo sapiens, UniProt P14416); assay: Displacement of [3H]Spiperone from human dopamine D2 long receptor expressed in CHO cells; format: cell-based
T1 sequence (P14416 whole entry): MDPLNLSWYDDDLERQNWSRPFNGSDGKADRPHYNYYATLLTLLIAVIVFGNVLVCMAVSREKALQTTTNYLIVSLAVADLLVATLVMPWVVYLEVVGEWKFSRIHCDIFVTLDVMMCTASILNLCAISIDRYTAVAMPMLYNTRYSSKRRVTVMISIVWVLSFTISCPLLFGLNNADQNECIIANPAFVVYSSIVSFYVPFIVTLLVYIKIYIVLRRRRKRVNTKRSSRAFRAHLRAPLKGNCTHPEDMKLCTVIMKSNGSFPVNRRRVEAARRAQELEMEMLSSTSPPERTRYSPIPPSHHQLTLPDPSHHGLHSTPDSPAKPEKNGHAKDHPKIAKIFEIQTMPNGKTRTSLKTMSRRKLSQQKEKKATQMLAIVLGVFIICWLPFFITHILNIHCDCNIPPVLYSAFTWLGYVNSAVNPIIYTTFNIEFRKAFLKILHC
Outline: (§1)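 Competition for [3H]spiperone binding to cloned human receptor (D2long, D2short or D4.4) stably expressed in CHO cells; Ki values are means of two to four individual competition experiments, each run in triplicate.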

D(2) dopamine receptor [2] = target: T1, D(2) dopamine receptor; assay: Displacement of [3H]Spiperone from human dopamine D2 short receptor expressed in CHO cells; format: cell-based; outline: as §1
D(3) dopamine receptor [3] = target: T2, D(3) dopamine receptor (Homo sapiens, UniProt P35462); assay: Displacement of [3H]Spiperone from human dopamine D3 receptor expressed in CHO cells; format: cell-based
T2 sequence (P35462 whole entry): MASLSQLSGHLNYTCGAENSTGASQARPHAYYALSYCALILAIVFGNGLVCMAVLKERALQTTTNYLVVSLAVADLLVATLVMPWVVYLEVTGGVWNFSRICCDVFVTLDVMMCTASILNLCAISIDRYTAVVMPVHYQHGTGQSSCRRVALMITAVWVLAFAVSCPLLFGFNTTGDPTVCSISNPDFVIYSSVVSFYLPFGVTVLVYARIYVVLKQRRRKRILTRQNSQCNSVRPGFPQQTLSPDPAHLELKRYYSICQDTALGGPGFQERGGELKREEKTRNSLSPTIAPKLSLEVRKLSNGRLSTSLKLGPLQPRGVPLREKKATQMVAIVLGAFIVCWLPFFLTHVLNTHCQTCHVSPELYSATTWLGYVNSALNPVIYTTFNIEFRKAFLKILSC

D(4) dopamine receptor = target: T3, D(4) dopamine receptor (Homo sapiens, UniProt P21917); assay: Displacement of [3H]Spiperone from human dopamine D4.4 receptor expressed in CHO cells; format: cell-based; outline: as §1
T3 sequence (P21917 whole entry): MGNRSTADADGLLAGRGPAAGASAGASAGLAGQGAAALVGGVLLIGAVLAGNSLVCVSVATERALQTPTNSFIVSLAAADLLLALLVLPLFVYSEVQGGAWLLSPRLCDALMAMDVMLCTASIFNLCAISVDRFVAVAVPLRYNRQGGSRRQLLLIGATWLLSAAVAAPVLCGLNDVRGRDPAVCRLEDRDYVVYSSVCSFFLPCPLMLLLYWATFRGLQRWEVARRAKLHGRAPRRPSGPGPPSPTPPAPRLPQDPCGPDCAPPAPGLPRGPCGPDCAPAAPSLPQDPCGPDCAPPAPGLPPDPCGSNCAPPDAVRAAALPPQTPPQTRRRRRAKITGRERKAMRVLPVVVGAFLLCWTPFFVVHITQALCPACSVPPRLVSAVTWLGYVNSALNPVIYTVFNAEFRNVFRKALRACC

[4] = Displacement of [3H]WAY-100635 from pig 5-HT1A receptor; set-up: species or system Sus scrofa
[5] = target: 5-hydroxytryptamine receptor 2A (Sus scrofa, UniProt P50129); assay: Displacement of [3H]Ketanserin from pig 5-HT2 receptor
Sequence of 5-hydroxytryptamine receptor 2A (P50129 whole entry): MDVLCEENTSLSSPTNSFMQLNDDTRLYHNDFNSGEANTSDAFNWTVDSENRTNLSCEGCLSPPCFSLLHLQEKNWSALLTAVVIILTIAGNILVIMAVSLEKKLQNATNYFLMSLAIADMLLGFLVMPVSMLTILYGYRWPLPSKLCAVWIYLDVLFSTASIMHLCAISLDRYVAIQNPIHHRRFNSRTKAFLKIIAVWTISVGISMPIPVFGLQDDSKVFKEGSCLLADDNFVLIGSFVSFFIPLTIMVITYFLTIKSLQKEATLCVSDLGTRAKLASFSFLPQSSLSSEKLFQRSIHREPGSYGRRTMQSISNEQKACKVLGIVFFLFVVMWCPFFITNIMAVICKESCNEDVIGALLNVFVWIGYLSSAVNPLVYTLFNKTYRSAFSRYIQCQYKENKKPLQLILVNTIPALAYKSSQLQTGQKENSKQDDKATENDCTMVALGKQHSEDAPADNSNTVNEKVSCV

[6] = Displacement of [3H]Prazosin from pig adrenergic alpha1 receptor; set-up: species or system Sus scrofa
D(3) dopamine receptor [7] = target: T2, D(3) dopamine receptor; assay: Agonist activity at human dopamine D3 receptor expressed in dhfr-deficient CHO cells assessed as [3H]thymidine incorporation; format: functional, cell-based
[8] = Selectivity ratio of Ki for dopamine D2 long receptor to Ki for dopamine D3 receptor
D(3) dopamine receptor [9] = target: T2, D(3) dopamine receptor; assay: Binding affinity to dopamine D3 receptor

Sequence of D(1A) dopamine receptor (P50130 whole entry): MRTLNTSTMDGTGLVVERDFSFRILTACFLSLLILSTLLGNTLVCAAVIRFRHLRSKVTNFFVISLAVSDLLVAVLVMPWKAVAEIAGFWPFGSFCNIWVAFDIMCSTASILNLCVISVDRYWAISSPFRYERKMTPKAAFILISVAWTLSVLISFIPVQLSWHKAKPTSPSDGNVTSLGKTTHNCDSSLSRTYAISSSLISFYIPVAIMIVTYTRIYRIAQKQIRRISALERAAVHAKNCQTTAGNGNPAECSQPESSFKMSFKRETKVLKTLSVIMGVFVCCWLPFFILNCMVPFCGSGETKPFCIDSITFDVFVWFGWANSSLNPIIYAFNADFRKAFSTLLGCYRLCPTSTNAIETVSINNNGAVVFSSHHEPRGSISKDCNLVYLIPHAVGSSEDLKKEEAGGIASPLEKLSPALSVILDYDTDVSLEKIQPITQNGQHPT

Structure (SMILES)	Ki (D(1A) dopamine receptor)	Ki (D(2) dopamine receptor [1])	Ki (D(2) dopamine receptor [2])	Ki (D(3) dopamine receptor [3])	Ki (D(4) dopamine receptor)	Ki [4]	Ki [5]	Ki [6]	EC50 (D(3) dopamine receptor [7])	Ratio Ki [8]	Ki (D(3) dopamine receptor [9])
COc1ccc2c(c1)CCCN(CCCCN1CCN(c3ccccc3OC)CC1)C2=O	2100 nM	3.2 nM	0.93 nM	0.27 nM	3 nM	2.5 nM	810 nM	3.7 nM			
COc1ccccc1N1CCN(CCCCN2CCc3cc(-c4ccccc4)ccc3C2=O)CC1	640 nM	38 nM	15 nM	0.25 nM	3.4 nM	38 nM	330 nM	5.4 nM	3.3 nM		
C#Cc1ccc2c(c1)CCN(CCCCN1CCN(c3ccccc3OC)CC1)C2=O	1900 nM	24 nM	8.8 nM	0.5 nM	4.1 nM	14 nM	920 nM	2.4 nM			
COc1ccccc1N1CCN(CCCCN2CCc3c(cccc3-c3ccccc3)C2=O)CC1	220 nM	52 nM	63 nM	12 nM	9.8 nM	47 nM	230 nM	1.3 nM			
COc1ccccc1N1CCN(CCCCN2CCc3cc(-c4ccncc4)ccc3C2=O)CC1	380 nM			0.12 nM	3.4 nM	13 nM	160 nM	2.2 nM			
Cc1nc(-c2ccc(C(=O)N[C@H]3CC[C@H](CCN4CCc5ccc(S(C)(=O)=O)cc5CC4)CC3)cc2)no1										100	4 nM
COc1ccccc1N1CCN(CCCCN2CCc3cc(F)ccc3C2=O)CC1	2300 nM	26 nM	9.2 nM	1.6 nM	2.8 nM	1.7 nM	840 nM	3.1 nM			
COc1ccccc1N1CCN(CCCCN2CCCc3ccccc3C2=O)CC1	2900 nM	3.9 nM	1.5 nM	0.27 nM	1.3 nM	1.7 nM	1100 nM	5.7 nM	0.33 nM		

The remaining lines, values ahead:

Ki (D(1A) dopamine receptor)	Ki (D(2) dopamine receptor [1])	Ki (D(2) dopamine receptor [2])	Ki (D(3) dopamine receptor [3])	Ki (D(4) dopamine receptor)	Ki [4]	Ki [5]	Ki [6]	EC50 (D(3) dopamine receptor [7])	Ratio Ki [8]	Ki (D(3) dopamine receptor [9])	Structure (SMILES)
2500 nM	21 nM	7 nM		1.9 nM	2.4 nM	990 nM	2.3 nM				COc1ccccc1N1CCN(CCCCN2CCc3ccccc3C2=O)CC1
3200 nM	38 nM	22 nM	1.3 nM	6.1 nM	3.8 nM	430 nM	3.8 nM				COc1ccccc1N1CCN(CCCCN2CCc3cc(C#N)ccc3C2=O)CC1
									37	2 nM	CC(=O)Nc1ccc(CCN2C[C@@H]3COc4ccc(C#N)cc4[C@H]3C2)cc1
580 nM	16 nM	4.8 nM	0.21 nM	3.3 nM	19 nM	330 nM	1.6 nM	2.3 nM			COc1ccccc1N1CCN(CCCCN2CCc3cc(-c4ccco4)ccc3C2=O)CC1
920 nM	5.1 nM	2.1 nM	0.29 nM	2.9 nM	68 nM	530 nM	9.7 nM				COc1ccccc1N1CCN(CCCCN2CCCc3cc(-c4cccs4)ccc3C2=O)CC1
									130		COc1ccccc1N1CCN(CCCCNC(=O)c2ccc(-c3ccc(C(C)=O)cc3)cc2)CC1
480 nM	11 nM	6.9 nM	0.12 nM	2.3 nM	6.2 nM	190 nM	3.7 nM	2.8 nM			COc1ccccc1N1CCN(CCCCN2CCc3cc(-c4cccs4)ccc3C2=O)CC1
